# Screening data as filed in PubChem BioAssay.
# Most compounds without a hit are left out; they make up all but 2.3% or so of the library.
# F508del corr: CFTR F508del correction in bronchial cells; CFBE cells, YFP halide quenching; stimulated with forskolin plus potentiator P3; % fluorescence drop versus neutral controls; activity (quench increase), % at 7.58 µM; 0.36% of 350,000 active;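 active = mean added fluorescence quench of at least 8% versus neutral control, with both replicates also reaching 8%; inconclusive = only one of the mean or replicate conditions met; inactive = mean below 8% and not both replicates reaching 8%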;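 also: cells transiently co-express mutant CFTR-F508del with the halide-sensitive YFP; corrector assay measuring rescue of mutant channel to the surface after 24 h compound exposure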
# PGC1a acetyl inh: PGC1a acetylation modulation, inhibitor mode. U2OS PGC1a acetylation, AlphaScreen anti-acetyl-lysine; with virally co-expressed GCN5 acetyltransferase. 0.17% of 350,000 active. inhibition, % at 15.6 µM. AID 651687;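 active = every replicate shows inhibition of at least 40%; inconclusive = mean inhibition at least 40% but some replicate below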;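 also: 0% = neutral control wells and 100% = positive control wells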
# Env fusion inh: HIV envelope-mediated fusion inhibition; AID 651610; inhibition, % at 12.3 µM; 1.1% of 360,000 active; HeLa-JRFL Env/CEM21 cell fusion, luciferase;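 active = mean replicate inhibition score of at least 50 and every replicate individually at or above 50; inconclusive = only one of the two criteria met; inactive = mean below 50 and not all replicates reaching 50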;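 also: 0% = plate neutral controls and 100% = maraviroc near 300 nM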
# EWS-Fli block: inhibitors of EWS/Fli oncoprotein transcriptional activity; A673 NR0B1-luciferase reporter, viability-normalised; inhibition, % at 12.6 µM; 0.67% of 350,000 active; AID 651661;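 active = mean inhibition of at least 50% after viability correction, with every replicate also passing that limit; inconclusive = mean reaches 50% but only one of two replicates passes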;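 also: firefly luciferase signal divided by Alamar Blue viability fluorescence both relative to DMSO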
# FN deposit inh: fibronectin deposition inhibition | AH1F fibroblasts, Alexa488-fibronectin deposition fluorescence, overnight | inhibition, % at 12.6 µM | 0.086% of 350,000 active;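 active = mean inhibition across replicates of 30% or more, regardless of how many single replicates reach that level; inconclusive = mean under 30% yet at least half of replicates reach 30%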;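 also: positive control wells lacked labelled fibronectin entirely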
#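 Material: AH1F fibroblast monolayer depositing Alexa488-labelled fibronectin into matrix / Amount: 10000 AH1F cells per well / Signal: fluorescence 485/525 nm / Medium: DMEM, 2% serum / Compound: single dose, pinned / Incubation: 1 h cell adhesion before compound, then overnight fibronectin incubation / Reagent: Alexa488-FN, 24 nM final / Read-out: inhibition of fibronectin deposition signal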
# PAX8 reporter: PAX8 transcriptional activity inhibition; AID 652154; RMG-I TPO-luciferase reporter, SteadyGlo, 24 h; 1.2% of 360,000 active; inhibition, % at 12.6 µM;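 active = mean replicate inhibition at least 60% with every replicate also reaching 60%; inconclusive = only one of the two criteria is met; inactive = mean below 60% and not all replicates reaching 60%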;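 also: luciferase light reporting Pax8 driven TPO promoter activity; plate controls were median of neutral control wells for no effect and mitoxantrone controls for full effect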
# Active calls of the source: *; u = inconclusive; x = no result shown; [ ] = another dose, or the depositor's remark.
SMILES,F508del corr,PGC1a acetyl inh,Env fusion inh,EWS-Fli block,FN deposit inh,PAX8 reporter
OC[C@@H]1CN(Cc2ccc(-c3ccccc3)cc2)C[C@H](n2cnc3c(NC4CC4)ncnc32)O1,8.6*,x,0,12,10,14
C[C@H]1CCCCO[C@H](CN(C)C(=O)Nc2ccc(C(F)(F)F)cc2)[C@@H](C)CN([C@@H](C)CO)C(=O)c2cc(NC(=O)Cc3ccccc3)ccc2O1,4,18,66*[16.7 µM],-8,-6,50
COc1ccc2c3c(n(C)c2c1)[C@H](CO)N(Cc1cccc(F)c1)CC31CCN(C)CC1,0,-12,x,-1,x,x
CCCOP(=O)(OCCC)C(Nc1cccc(C(F)(F)F)c1)c1ccc(C)cc1 (stereo unspecified),x,-3,81*,x,-6,x
O=C(Nc1ccccc1)N1C[C@H]2[C@@H](c3ccccc31)[C@@H](CO)N2C(=O)c1ccncc1,-2,2,x,-23,x,-54
O=C(Cc1cccnc1)N[C@@H]1CC[C@@H](CCn2cc(-c3ccccc3F)nn2)O[C@@H]1CO,0,-9,-16[16.7 µM],-4,x,7
CCCCNc1cc(C(=O)O)cc(S(N)(=O)=O)c1Oc1ccccc1,8.6*,-10,-13,0,-7,4
C[C@H](CO)N1C[C@H](C)[C@H](CN(C)C(=O)Nc2ccc(C(F)(F)F)cc2)OCCCC[C@H](C)Oc2ccc(NS(=O)(=O)c3ccc(Cl)cc3)cc2C1=O,0,-14,29[16.7 µM],-4,x,57
C/C=C/c1ccc([C@H]2[C@@H](CO)N(Cc3cncnc3)C23CN(C(C)=O)C3)cc1,0,17,x,0,x,-3
C[C@H](CO)N1C[C@H](C)[C@@H](CN(C)Cc2ccccc2)Oc2cc(-c3ccccc3)ccc2S1(=O)=O,3,14,46[16.7 µM],18,7,x
CCn1c(/C=C/c2c(C)n(CC)c3ccccc23)nc2ccccc2c1=O,0,x,x,-15,-5,72*
O=C(Nc1ccc2c(c1)OCCO2)c1cc(F)c(F)cc1Cl,0,7,-224,-89,1,-150
COc1ccc(N(CC(=O)NCc2ccco2)S(=O)(=O)c2ccc(C)cc2)cc1OC,1,x,4,-4,12,-16
O=C1CC(c2ccccc2)CC2=C1C=Nc1ccccc1N2 (stereo unspecified),9.2*,x,6,12,4,9
CN(C)CC(CCC(CN(C)C)C(O)(c1ccccc1)c1ccccc1)C(O)(c1ccccc1)c1ccccc1 (stereo unspecified),1,x,-45,36,-2,87*
O=C(C[C@H]1CC[C@@H]2[C@H](COC[C@H](O)CN2C(=O)c2ccccc2)O1)N1CCc2ccccc2C1,-2,2,x,2,-4,2
C=CCN1C(=O)[C@@]2(O[C@@H](CCO)[C@H]([Si](C)(C)c3ccc(OC)cc3)[C@H]2C)c2cc(NC(C)=O)ccc21,4,10,-4[16.7 µM],13,x,x
C[C@@H]1CCCCO[C@H](CN(C)C(=O)c2ccccc2)[C@@H](C)CN([C@H](C)CO)C(=O)c2cc(NC(=O)CCCN(C)C)ccc2O1,1,2,-4[16.7 µM],-4,-10,-20
COC(=O)C(CC#Cc1ccc2c(c1)[C@]1(C(=O)N2)[C@H](c2ccccc2OCCO)N2[C@H](c3ccccc3)[C@H](c3ccccc3)OC(=O)[C@H]2[C@@H]1C(=O)N1CCN(c2ncccn2)CC1)C(=O)OC,-4,-27,-86[16.7 µM],60*,x,110*
C[C@H](CO)N1C[C@H](C)[C@@H](CN(C)C(=O)NC2CCCCC2)Oc2ccc(NS(=O)(=O)c3ccc(F)cc3)cc2CC1=O,-3,4,x,10,x,14
CCN(CC)CCN1C(=O)c2ccccc2NC1c1cc(OC)c(OC)c(OC)c1 (stereo unspecified),-1,1,x,4,x,x
CN(C)c1ccc(-c2nc3ccccc3c(=O)[nH]2)cc1,-3,13,-15,62*,0,81*
C[C@H]1CCCCO[C@H](CN(C)C(=O)Nc2ccc(C(F)(F)F)cc2)[C@@H](C)CN([C@@H](C)CO)C(=O)c2cc(NC(=O)Nc3ccc4c(c3)OCO4)ccc2O1,5,2,72*[16.7 µM],-1,-3,35
CN1C(=O)c2cc(NC(=O)c3ccc(F)c(F)c3)ccc2OC[C@@H]2O[C@H](CC(=O)O)CC[C@@H]21,2,9,-22[16.7 µM],4,-14,6
C[C@@H]1CCCCO[C@@H](CN(C)S(=O)(=O)c2ccc(Cl)cc2)[C@H](C)CN([C@H](C)CO)C(=O)c2cc(NC(=O)Nc3ccc(C(F)(F)F)cc3)ccc2O1,3,3,25[16.7 µM],-1,-10,70*
SMILES,F508del corr,PGC1a acetyl inh,Env fusion inh,EWS-Fli block,FN deposit inh,PAX8 reporter
C[C@H]1CCCCO[C@@H](CN(C)Cc2ccccc2)[C@@H](C)CN([C@@H](C)CO)C(=O)c2cc(NC(=O)Nc3ccc4c(c3)OCO4)ccc2O1,2,20,57*[16.7 µM],4,-6,46
C[C@@H]1CCCCO[C@H](CN(C)Cc2ccc(C(=O)O)cc2)[C@@H](C)CN([C@H](C)CO)C(=O)c2cc(NC(=O)Nc3ccc(C(F)(F)F)cc3)ccc2O1,-3,-1,9[16.7 µM],-7,x,-14
O=C(N/N=C/c1ccc(-n2ccnc2)cc1)c1cccs1,0,5,75*,-58,x,-109
Cc1ccc(NC(=O)/C=C/c2ccc([N+](=O)[O-])s2)c(C)c1,x,x,-38,71*,0,98*
C[C@@H]1CN([C@@H](C)CO)C(=O)c2cc(NC(=O)Nc3ccc4c(c3)OCO4)ccc2O[C@@H]1CN(C)Cc1ccc(Cl)c(Cl)c1,0,-16,x,-6,x,x
O=C(C[C@H]1CC[C@@H](NC(=O)Nc2ccccc2F)[C@@H](CO)O1)NCc1ccc(Cl)cc1,1,-4,59*[16.7 µM],1,11,-2
C=CCn1c(SC(F)F)nc2scc(-c3ccco3)c2c1=O,2,-11,-22,13,37*,82*
CC(C)NC(=O)N(C)C[C@H]1Oc2c(cccc2[N+](=O)[O-])C(=O)N(C)C[C@@H]1C,x,x,x,x,2,x
Cc1cc(Oc2ccc(C#N)cc2)nc(NCc2ccccc2)n1,x,9,61*,x,5,19
CC(=O)N(C)C[C@@H]1Oc2c(NC(=O)NC(C)C)cccc2C(=O)N(C)C[C@@H]1C,x,x,x,x,-2,x
C[C@H](CO)N1C[C@H](C)[C@@H](CN(C)S(=O)(=O)c2ccc(F)cc2)Oc2ccc(NC(=O)Nc3ccc(C(F)(F)F)cc3)cc2CC1=O,4,-10,101*[16.7 µM],-6,x,-31
CC(C)C[C@@H](CN1CCCC1CN1C(=S)NC[C@@H]1Cc1ccc(O)cc1)N1C[C@H](Cc2ccc(O)cc2)N(CC2CCCCCC2)C1=S (stereo partly specified),6,4,u,22,x,82*
COc1ccc(-c2c[n+]3c(n2-c2c(C)n(C)n(-c4ccccc4)c2=O)CCCCC3)cc1,2,19,8,-5,-1,0
Cc1noc(C)c1NC(=O)N[C@@H]1C=C[C@H](CC(=O)NCc2ccc(Cl)c(Cl)c2)O[C@H]1CO,1,7,-12[16.7 µM],2,10,-11
COC(=O)[C@]1(Cc2ccccc2)N[C@H](CN(C)C(=O)Nc2ccc(C(F)(F)F)cc2)[C@@H]2C(=O)N(Cc3ccccc3)C(=O)[C@@H]21,1,5,28,2,x,25
COCc1c(C#N)c(NCCc2ccccc2)nc(C)c1[N+](=O)[O-],x,x,-37,27,-2,5
C[C@@H]1CCCCO[C@@H](CN(C)C(=O)CCC(F)(F)F)[C@H](C)CN([C@@H](C)CO)C(=O)c2cc(NS(=O)(=O)c3ccccc3)ccc2O1,-3,-5,-23[16.7 µM],-5,x,-16
COc1ccc(S(=O)(=O)N(C)C[C@@H]2OCCCC[C@@H](C)Oc3ccc(NS(=O)(=O)c4ccc(F)cc4)cc3C(=O)N([C@H](C)CO)C[C@H]2C)cc1,-2,-13,18[16.7 µM],-2,5,56
CCCN(C)C[C@@H]1Oc2cc(-c3cncnc3)ccc2S(=O)(=O)N([C@@H](C)CO)C[C@@H]1C,1,-5,1[16.7 µM],-18,-13,x
